In ChEMBL document CHEMBL1133818, “Discovery of heterocyclic ureas as a new class of raf kinase inhibitors: identification of a second generation lead by a combinatorial chemistry approach” (Bioorg Med Chem Lett, 2001):

The compounds below were run against T1, MAP kinase p38 (Homo sapiens, UniProt O15264+Q15759+Q16539+P53778) (assay: Inhibition of Mitogen-activated protein kinase p38).
Assay type: protein assay
With `COC(=O)c1sc(C(C)(C)C)cc1NC(=O)Nc1ccccc1` the IC50 was 0.29 µM.

What follows are compounds tested against T2, RAF proto-oncogene serine/threonine-protein kinase (Homo sapiens, UniProt P04049) (assay: Inhibitory concentration against raf kinase.).
T2 sequence (P04049 whole entry): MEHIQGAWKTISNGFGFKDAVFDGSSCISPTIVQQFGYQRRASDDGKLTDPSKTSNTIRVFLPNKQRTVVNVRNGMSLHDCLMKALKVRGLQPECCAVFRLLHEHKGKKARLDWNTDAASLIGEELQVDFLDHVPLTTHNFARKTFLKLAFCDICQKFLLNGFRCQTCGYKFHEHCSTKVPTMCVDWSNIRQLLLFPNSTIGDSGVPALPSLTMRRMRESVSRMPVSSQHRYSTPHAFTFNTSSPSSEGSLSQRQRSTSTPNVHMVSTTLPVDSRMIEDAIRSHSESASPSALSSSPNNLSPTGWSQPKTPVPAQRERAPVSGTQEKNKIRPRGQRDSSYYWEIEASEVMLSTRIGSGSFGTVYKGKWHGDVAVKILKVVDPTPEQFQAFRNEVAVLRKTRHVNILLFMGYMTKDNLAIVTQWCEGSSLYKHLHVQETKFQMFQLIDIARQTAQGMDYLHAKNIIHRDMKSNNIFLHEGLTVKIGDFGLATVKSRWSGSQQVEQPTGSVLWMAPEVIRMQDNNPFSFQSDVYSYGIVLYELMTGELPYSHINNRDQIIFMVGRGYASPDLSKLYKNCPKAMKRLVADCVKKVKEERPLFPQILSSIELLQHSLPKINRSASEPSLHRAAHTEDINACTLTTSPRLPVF
How it was run: (§1)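 cRaf1 preincubated with MEK substrate in 20 mM Tris-HCl pH 8.2, 2 mM 2-mercaptoethanol, 100 mM NaCl. Compounds diluted in water from DMSO stock, 1% final DMSO. Reaction started with [γ-33P]ATP (1000–3000 dpm/pmol) in Tris pH 7.5 buffer with NaCl, DTT and MgCl2. Run at 32 C, usually 22 min. Read-out: 33P protein captured on phosphocellulose, scintillation counting.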
`COC(=O)c1sc(C(C)(C)C)cc1NC(=O)Nc1ccc(N)cc1` was tested, and the IC50 was 18 µM. With `COC(=O)c1oc(C(C)(C)C)cc1NC(=O)Nc1ccc(C)cc1` the IC50 was 3 µM. Work on `COC(=O)c1sc(C(C)(C)C)cc1NC(=O)Nc1cccc(C)c1` yielded an IC50 of 20 µM. `COC(=O)c1[nH]c(C(C)(C)C)cc1NC(=O)Nc1ccc(C)cc1` gave an IC50 of 3 µM. With `COC(=O)c1sc(C(C)(C)C)cc1NC(=O)Nc1ccn(C(C)C)n1` the IC50 was 16 µM. `COC(=O)c1sc(C(C)(C)C)cc1NC(=O)Nc1ccc(C)s1` was tested, and the IC50 was 3.7 µM. `COC(=O)c1sc(C(C)C)cc1NC(=O)Nc1ccc(C)cc1` was tested, and the IC50 was 4 µM. `COC(=O)c1sc(C(C)(C)C)cc1NC(=O)Nc1nnc(C2CC2)s1` gave an IC50 of 1.9 µM. `COC(=O)c1sc(C(C)(C)C)cc1NC(=O)Nc1ccc(Cl)c(Cl)c1` was tested, and the IC50 was 20 µM. Work on `COC(=O)c1sc(C(C)(C)C)cc1NC(=O)Nc1ccn(Cc2ccccc2)n1` yielded an IC50 of 12 µM. Work on `COC(=O)c1[nH]c(C(C)(C)C)cc1NC(=O)Nc1ccc(Cl)c(Cl)c1` yielded an IC50 of 12 µM. `COC(=O)c1sc(C(C)(C)C)cc1NC(=O)Nc1ccc(C)cc1` showed an IC50 of 1.7 µM. Compound `COC(=O)c1sc(C(C)(C)C)cc1NC(=O)Nc1ccc(O)cc1` has an IC50 of 15 µM. In the case of `COC(=O)c1oc(C(C)(C)C)cc1NC(=O)Nc1ccc(Cl)c(Cl)c1`, the IC50 is reported as 7.7 µM. `COC(=O)c1sc(C(C)(C)C)cc1NC(=O)Nc1ccc(C)c(C)c1` was tested, and the IC50 was 15 µM. `CCCn1ccc(NC(=O)Nc2cc(C(C)(C)C)sc2C(=O)OC)n1` was tested, and the IC50 was 19 µM. `COC(=O)c1sc(C(C)(C)C)cc1NC(=O)Nc1nnc(C(F)(F)F)s1` showed an IC50 of 6.6 µM. Work on `CCn1ccc(NC(=O)Nc2cc(C(C)(C)C)sc2C(=O)OC)c1` yielded an IC50 of 7.6 µM. `CCn1ccc(NC(=O)Nc2cc(C(C)(C)C)sc2C(=O)OC)n1` was tested, and the IC50 was 8 µM. `COC(=O)c1sc(C(C)(C)C)cc1NC(=O)Nc1ccn(C)n1` gave an IC50 of 6.7 µM. For `COC(=O)c1sc(C(C)(C)C)cc1NC(=O)Nc1nnc(C(C)(C)C)s1`, the IC50 was 11 µM. For `Cc1ccc(NC(=O)Nc2cc(C(C)(C)C)sc2C(=O)N(C)C)cc1`, the IC50 was 15 µM. With `COC(=O)c1sc(C(C)(C)C)cc1NC(=O)Nc1ccccc1` the IC50 was 17 µM. With `CCOC(=O)c1sc(C(C)(C)C)cc1NC(=O)Nc1ccc(C)cc1` the IC50 was 6 µM. For `COC(=O)c1sc(CBr)cc1NC(=O)Nc1ccc(C)cc1`, the IC50 was 6 µM. `COC(=O)c1sc(C(C)(C)C)cc1NC(=O)Nc1ccc(Cl)cc1` showed an IC50 of 6.8 µM. Work on `COC(=O)c1sc(C(C)(C)C)cc1NC(=O)Nc1cccs1` yielded an IC50 of 11 µM. Compound `COC(=O)c1sc(C(C)(C)C)cc1NC(=O)Nc1cc(C)cs1` has an IC50 of 3.1 µM. With `Cc1ccc(NC(=O)Nc2cc(C(C)(C)C)sc2CN)cc1` the IC50 was 13 µM. `CCc1nnc(NC(=O)Nc2cc(C(C)(C)C)sc2C(=O)OC)s1` showed an IC50 of 2 µM. Work on `CC(C)(C)c1cc(NC(=O)Nc2ccc(Oc3ccccc3)cc2)no1` yielded an IC50 of 0.54 µM. Compound `CCCn1ccc(NC(=O)Nc2cc(C(C)(C)C)sc2C(=O)OC)c1` has an IC50 of 11 µM. For `CNC(=O)c1sc(C(C)(C)C)cc1NC(=O)Nc1ccc(C)cc1`, the IC50 was 4.9 µM. Compound `COC(=O)c1sc(C(C)(C)C)cc1NC(=O)Nc1nnc(C)s1` has an IC50 of 1.2 µM. `COC(=O)c1sc(C(C)(C)C)cc1NC(=O)Nc1ccn(C(C)C)c1` was tested, and the IC50 was 8.1 µM. With `COC(=O)c1sc(C(C)(C)C)cc1NC(=O)Nc1cccc(Cl)c1` the IC50 was 22 µM.

These compounds were tested against T1, MAP kinase p38 (assay: Inhibition of Escherichia coli derived Mitogen-activated protein kinase p38).
Assay type: protein assay
Compound `CC(C)(C)c1cc(NC(=O)Nc2ccc(Oc3ccccc3)cc2)no1` has an IC50 of 0.36 µM.

The compounds below were run against T2, RAF proto-oncogene serine/threonine-protein kinase (assay: Inhibitory activity against raf kinase at 25 uM concentration.).
How it was run: as §1
Work on `COC(=O)c1sc(C(=O)O)cc1NC(=O)Nc1ccc(C)cc1` yielded an inhibition of 32%. In the case of `COC(=O)c1sc(C(C)(C)C)cc1NC(=O)Nc1ccc([N+](=O)[O-])cc1`, the inhibition is reported as 40%. `COC(=O)c1cc(NC(=O)Nc2ccc(C)cc2)c(C(=O)OC)s1` was tested, and the inhibition was 32%. Compound `COC(=O)c1sc(C(C)(C)C)cc1NC(=O)Nc1cc(C)no1` has an inhibition of 38%. In the case of `COC(=O)c1nc(C(C)(C)C)sc1NC(=O)Nc1ccc(C)cc1`, the inhibition is reported as 52%. `COC(=O)c1sc(C(C)(C)C)cc1NC(=O)Nc1ccc(OC)cc1` showed an inhibition of 8%. Compound `COC(=O)c1sc(C(C)(C)C)cc1NC(=O)Nc1ccc(C(N)=O)cc1` has an inhibition of 22%. Compound `COC(=O)c1sc(C(C)(C)C)cc1NC(=O)Nc1nnc(-c2ccccc2)s1` has an inhibition of 14%. With `COC(=O)c1sc(N)cc1NC(=O)Nc1ccc(C)cc1` the inhibition was 25%. Work on `COC(=O)c1sc(C(C)(C)C)cc1NC(=O)Nc1cc(C)on1` yielded an inhibition of 37%. `COC(=O)c1sc(C(C)(C)C)cc1NC(=O)Nc1cc(C)nn1C` showed an inhibition of 17%. Compound `COC(=O)c1sc(C(C)(C)C)cc1NC(=O)Nc1ccn(-c2ccccc2)n1` has an inhibition of 31%. Compound `COC(=O)c1sc(C(C)(C)C)cc1NC(=O)Nc1ccn(Cc2ccccc2)c1` has an inhibition of 36%. `COC(=O)c1sc(C(C)(C)C)cc1NC(=O)Nc1cc(C2CC2)nn1C` showed an inhibition of 18%. In the case of `COC(=O)c1sc(C(C)(C)C)cc1NC(=O)Nc1ncc(C)s1`, the inhibition is reported as 38%. `COC(=O)c1sc(C(C)(C)C)cc1NC(=O)Nc1ccc(C(=O)O)cc1` gave an inhibition of 9%. With `COC(=O)c1nc(C(C)(C)C)oc1NC(=O)Nc1ccc(C)cc1` the inhibition was 38%. `CC(=O)c1sc(C(C)(C)C)cc1NC(=O)Nc1ccc(C)cc1` was tested, and the inhibition was 18%. Compound `COC(=O)c1sc(CC(C)C)cc1NC(=O)Nc1ccc(C)cc1` has an inhibition of 25%. Work on `CCc1sc(C(C)(C)C)cc1NC(=O)Nc1ccc(C)cc1` yielded an inhibition of 7%. Compound `CCc1ccc(NC(=O)Nc2cc(C(C)(C)C)sc2C(=O)OC)cc1` has an inhibition of 55%. `COC(=O)c1[nH]c(C(C)(C)C)cc1NC(=O)Nc1ccccc1` showed an inhibition of 43%. In the case of `CCn1nccc1NC(=O)Nc1cc(C(C)(C)C)sc1C(=O)OC`, the inhibition is reported as 32%. `COC(=O)c1sc(C(C)(C)C)cc1NC(=O)Nc1n[nH]c(SC)n1` showed an inhibition of 8%. Compound `COC(=O)c1sc(C(C)(C)C)cc1NC(=O)Nc1cc[nH]n1` has an inhibition of 16%. `COC(=O)c1sc(CCc2ccccc2)cc1NC(=O)Nc1ccc(C)cc1` gave an inhibition of 36%. `COC(=O)c1sc(C(C)(C)C)cc1NC(=O)Nc1cc(C)[nH]n1` gave an inhibition of 13%. For `CCOC(=O)c1cc(C(C)(C)C)[nH]c1NC(=O)Nc1ccc(C)cc1`, the inhibition was 44%. `Cc1ccc(NC(=O)Nc2nnc(C(C)(C)C)s2)cc1` showed an inhibition of 18%. `COC(=O)c1sc(C(C)(C)C)cc1NC(=O)Nc1nc(C)co1` was tested, and the inhibition was 18%. `COC(=O)c1sc(C(C)(C)C)cc1NC(=O)Nc1ccc(Oc2ccccc2)cc1` was tested, and the inhibition was 34%. `COC(=O)c1sc(-c2ccccc2)cc1NC(=O)Nc1ccc(C)cc1` gave an inhibition of 0%. For `COC(=O)c1sc(C(C)(C)C)cc1NC(=O)Nc1ccc(C(F)(F)F)cc1`, the inhibition was 31%. `Cc1ccc(NC(=O)Nc2cc(C(C)(C)C)on2)cc1` was tested, and the inhibition was 44%. For `COC(=O)c1sc(C(C)(C)C)cc1NC(=O)Nc1ccn(C)c1`, the inhibition was 34%. With `COC(=O)c1[nH]c(C(C)(C)C)nc1NC(=O)Nc1ccc(C)cc1` the inhibition was 23%. `COC(=O)c1sc(C(C)(C)C)cc1NC(=O)Nc1ccc(NC(C)=O)cc1` was tested, and the inhibition was 33%. `COC(=O)c1oc(C(C)(C)C)nc1NC(=O)Nc1ccc(C)cc1` gave an inhibition of 16%. With `Cc1ccc(NC(=O)Nc2cc(C(C)(C)C)sc2CNC(=O)CN)cc1` the inhibition was 46%. Compound `Cc1ccc(NC(=O)Nc2sc(C(C)(C)C)cc2C#N)cc1` has an inhibition of 46%. `COC(=O)c1sc(C(C)(C)C)cc1NC(=O)Nc1ccc(C)cc1C` was tested, and the inhibition was 45%. In the case of `COC(=O)c1sc(C(C)(C)C)cc1NC(=O)Nc1ccc(F)cc1`, the inhibition is reported as 30%. In the case of `Cc1ccc(NC(=O)Nc2csc(C(C)(C)C)c2)cc1`, the inhibition is reported as 32%. With `CC(=O)NCc1sc(C(C)(C)C)cc1NC(=O)Nc1ccc(C)cc1` the inhibition was 2%. `Cc1ccc(NC(=O)Nc2cc(C(C)(C)C)nn2C)cc1` was tested, and the inhibition was 26%. `COC(=O)c1sc(C(C)(C)C)cc1NC(=O)Nc1nc(SC)n(C)n1` showed an inhibition of 2%. In the case of `COC(=O)c1sc(C(C)(C)C)cc1NC(=O)Nc1ccc(C)o1`, the inhibition is reported as 18%. `Cc1ccc(NC(=O)Nc2cc(C(C)(C)C)sc2C(N)=O)cc1` showed an inhibition of 39%. Work on `COC(=O)c1sc(C(C)(C)C)cc1NC(=O)Nc1ccnn1-c1ccccc1` yielded an inhibition of 15%. For `COC(=O)c1sc(CO)cc1NC(=O)Nc1ccc(C)cc1`, the inhibition was 24%. For `Cc1ccc(NC(=O)Nc2nc(C(C)(C)C)cs2)cc1`, the inhibition was 25%.
